Test results taken from ChEMBL document CHEMBL4118097, “Selective Inhibitors of Dual Leucine Zipper Kinase (DLK, MAP3K12) with Activity in a Model of Alzheimer's Disease” (J Med Chem, 2017).

Columns and labels:
[1] = biological target: Protein kinase C alpha type (Homo sapiens) (UniProt P17252); test: Inhibition of recombinant full length human PKCalpha expressed in baculovirus expression system at 1 uM by FRET assay relative to control
[2] = biological target: Ribosomal protein S6 kinase alpha-2 (Homo sapiens) (UniProt Q15349); test: Inhibition of recombinant full length GST-tagged human RSK3 expressed in insect cells at 1 uM by FRET assay relative to control
Outline: (§1)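 Single-concentration screen at 1 μM in Life Technologies SelectScreen, across a 220-kinase panel. Z′-LYTE format measures phosphorylation of a labeled peptide by FRET. Results are reported as percent inhibition.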

[3] = biological target: Serine/threonine-protein kinase 4 (Homo sapiens) (UniProt Q13043); test: Inhibition of recombinant full length GST-tagged human MST1 expressed in baculovirus at 1 uM by FRET assay relative to control; outline: as §1
[4] = biological target: Adrenergic receptor alpha-1 (Homo sapiens) (UniProt P35348+P25100+P35368); test: Binding affinity to alpha1 adrenergic receptor (unknown origin) at 10 uM relative to control; type: protein assay
Outline: (§2)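 Broad radioligand-binding and enzyme screening panel covering 42 targets (biogenic amine and neuropeptide receptors, ion channels, neurotransmitter transporters, acetylcholinesterase). Single test concentration of 10 μM. Results expressed as binding relative to control, with a hit defined as >50% of control.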

[5] = biological target: Ephrin type-B receptor 3 (Homo sapiens) (UniProt P54753); test: Inhibition of recombinant GST-tagged human EphB3 cytoplasmic domain expressed in baculovirus expression system at 1 uM by FRET assay relative to control
Sequence of Ephrin type-B receptor 3 (Homo sapiens) (P54753 whole entry, the tested form may be a part): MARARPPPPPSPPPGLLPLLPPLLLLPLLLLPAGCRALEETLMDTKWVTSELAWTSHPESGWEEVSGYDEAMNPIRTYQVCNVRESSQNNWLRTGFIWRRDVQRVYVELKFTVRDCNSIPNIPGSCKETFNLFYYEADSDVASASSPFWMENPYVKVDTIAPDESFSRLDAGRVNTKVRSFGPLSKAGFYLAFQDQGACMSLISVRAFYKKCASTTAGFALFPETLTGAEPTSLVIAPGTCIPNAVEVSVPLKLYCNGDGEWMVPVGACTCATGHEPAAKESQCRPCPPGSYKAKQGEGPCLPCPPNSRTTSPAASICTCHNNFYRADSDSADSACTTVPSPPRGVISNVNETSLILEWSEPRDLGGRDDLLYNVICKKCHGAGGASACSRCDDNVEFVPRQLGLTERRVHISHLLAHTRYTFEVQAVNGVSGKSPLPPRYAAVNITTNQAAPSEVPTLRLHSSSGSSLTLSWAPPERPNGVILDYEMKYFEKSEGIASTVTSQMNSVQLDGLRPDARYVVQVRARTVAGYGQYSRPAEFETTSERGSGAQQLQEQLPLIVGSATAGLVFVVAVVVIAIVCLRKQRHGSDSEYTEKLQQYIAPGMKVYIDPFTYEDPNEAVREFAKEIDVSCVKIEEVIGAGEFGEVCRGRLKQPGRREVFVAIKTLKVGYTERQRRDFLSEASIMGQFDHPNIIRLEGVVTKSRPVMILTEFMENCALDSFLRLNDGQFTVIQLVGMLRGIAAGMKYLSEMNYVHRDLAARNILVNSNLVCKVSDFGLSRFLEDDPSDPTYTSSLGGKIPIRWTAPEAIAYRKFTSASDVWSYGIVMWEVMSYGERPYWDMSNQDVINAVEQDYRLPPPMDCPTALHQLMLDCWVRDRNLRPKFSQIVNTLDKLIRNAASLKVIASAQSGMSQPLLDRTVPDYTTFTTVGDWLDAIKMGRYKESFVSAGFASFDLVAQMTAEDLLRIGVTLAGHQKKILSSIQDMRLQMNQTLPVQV
Outline: (§3)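 Single-point screen at 1 μM compound in a 220-kinase panel run by Life Technologies (SelectScreen). Z′-LYTE format: phosphorylation of a labeled peptide substrate read by FRET. Values are reported as percent inhibition.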

Ephrin type-A receptor 7 = Ephrin type-A receptor 7 (Homo sapiens, UniProt Q15375); test: Inhibition of recombinant GST-tagged human EphA7 cytoplasmic domain expressed in baculovirus expression system at 1 uM by FRET assay relative to control; outline: as §3
[6] = biological target: Serine/threonine-protein kinase PLK1 (Homo sapiens) (UniProt P53350); test: Inhibition of full length recombinant His-tagged human PLK1 expressed in baculovirus expression system at 1 uM by FRET assay relative to control
[7] = biological target: Mitogen-activated protein kinase 9 (Homo sapiens, UniProt P45984); test: Inhibition of recombinant full length His-tagged human JNK2 ([…]) expressed in baculovirus expression system at by FRET assay
[8] = biological target: Homeodomain-interacting protein kinase 1 (Homo sapiens) (UniProt Q86Z02); test: Inhibition of recombinant GST-tagged human HIPK1 catalytic domain expressed in baculovirus expression system at 1 uM by FRET relative to control; outline: as §3
Sequence of Homeodomain-interacting protein kinase 1 (Homo sapiens) (Q86Z02 whole entry, looked up, the tested form may be a part): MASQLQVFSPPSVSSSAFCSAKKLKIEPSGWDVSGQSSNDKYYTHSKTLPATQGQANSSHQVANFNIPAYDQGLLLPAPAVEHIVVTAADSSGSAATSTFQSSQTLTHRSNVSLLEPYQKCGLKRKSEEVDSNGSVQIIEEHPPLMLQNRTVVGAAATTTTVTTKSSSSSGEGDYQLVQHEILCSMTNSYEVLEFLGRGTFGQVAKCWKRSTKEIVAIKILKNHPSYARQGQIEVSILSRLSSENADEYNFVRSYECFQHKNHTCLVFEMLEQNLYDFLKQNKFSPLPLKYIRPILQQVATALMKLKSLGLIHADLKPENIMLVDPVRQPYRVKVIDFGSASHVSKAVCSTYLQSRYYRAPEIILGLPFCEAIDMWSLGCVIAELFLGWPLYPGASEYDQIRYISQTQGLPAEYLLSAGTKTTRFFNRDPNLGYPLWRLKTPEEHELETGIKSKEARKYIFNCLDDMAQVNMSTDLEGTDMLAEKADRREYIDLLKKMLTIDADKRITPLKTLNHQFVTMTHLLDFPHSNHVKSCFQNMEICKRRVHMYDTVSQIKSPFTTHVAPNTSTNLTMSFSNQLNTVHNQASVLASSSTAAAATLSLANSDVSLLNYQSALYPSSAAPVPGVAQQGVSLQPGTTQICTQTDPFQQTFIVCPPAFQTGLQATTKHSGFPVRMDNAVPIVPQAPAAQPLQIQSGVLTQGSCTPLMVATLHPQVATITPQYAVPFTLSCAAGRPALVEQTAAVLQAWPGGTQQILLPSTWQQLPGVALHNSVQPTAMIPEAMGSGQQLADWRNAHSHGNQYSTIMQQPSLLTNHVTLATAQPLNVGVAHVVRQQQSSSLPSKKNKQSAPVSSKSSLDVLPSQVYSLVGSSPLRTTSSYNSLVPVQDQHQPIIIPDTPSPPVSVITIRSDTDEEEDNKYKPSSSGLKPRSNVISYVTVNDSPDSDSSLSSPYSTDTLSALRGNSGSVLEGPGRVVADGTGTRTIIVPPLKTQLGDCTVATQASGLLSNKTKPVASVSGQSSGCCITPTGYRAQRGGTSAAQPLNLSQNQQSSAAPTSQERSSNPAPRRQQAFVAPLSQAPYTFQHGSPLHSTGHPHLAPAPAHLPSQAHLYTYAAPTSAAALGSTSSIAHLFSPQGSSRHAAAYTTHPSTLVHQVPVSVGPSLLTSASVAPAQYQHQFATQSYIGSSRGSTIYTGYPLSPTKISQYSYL

[9] = biological target: Protein kinase C delta type (Homo sapiens) (UniProt Q05655); test: Inhibition of recombinant full length human PKCdelta expressed in baculovirus expression system at 1 uM by FRET assay relative to control
Sequence of Protein kinase C delta type (Homo sapiens) (Q05655 whole entry, looked up): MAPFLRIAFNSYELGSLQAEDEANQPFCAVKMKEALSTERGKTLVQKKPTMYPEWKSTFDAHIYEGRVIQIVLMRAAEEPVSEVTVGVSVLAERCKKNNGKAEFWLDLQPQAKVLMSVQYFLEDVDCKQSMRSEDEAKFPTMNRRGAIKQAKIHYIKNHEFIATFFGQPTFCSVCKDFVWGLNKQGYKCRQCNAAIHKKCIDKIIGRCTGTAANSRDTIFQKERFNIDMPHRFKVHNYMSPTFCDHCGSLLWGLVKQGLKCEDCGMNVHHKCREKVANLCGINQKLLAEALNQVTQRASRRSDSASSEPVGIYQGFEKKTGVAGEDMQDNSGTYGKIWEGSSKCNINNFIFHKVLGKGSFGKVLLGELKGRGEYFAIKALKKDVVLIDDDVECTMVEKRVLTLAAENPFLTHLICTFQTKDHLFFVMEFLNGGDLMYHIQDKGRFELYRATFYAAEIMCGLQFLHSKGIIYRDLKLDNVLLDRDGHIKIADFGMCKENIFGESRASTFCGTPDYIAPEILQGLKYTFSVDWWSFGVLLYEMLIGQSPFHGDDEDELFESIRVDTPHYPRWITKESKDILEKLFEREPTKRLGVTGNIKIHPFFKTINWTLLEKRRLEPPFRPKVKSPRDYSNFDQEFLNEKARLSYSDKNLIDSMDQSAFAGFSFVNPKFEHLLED

[10] = biological target: Sodium-dependent noradrenaline transporter (Homo sapiens) (UniProt P23975); test: Binding affinity to recombinant human norepinephrine transporter at 10 uM relative to control; outline: as §2
[11] = biological target: Testis-specific serine/threonine-protein kinase 1 (Homo sapiens) (UniProt Q9BXA7); test: Inhibition of recombinant full length His-tagged human TSSK1 expressed in baculovirus expression system at 1 uM by FRET assay relative to control
Sequence of Testis-specific serine/threonine-protein kinase 1 (Homo sapiens) (Q9BXA7 whole entry): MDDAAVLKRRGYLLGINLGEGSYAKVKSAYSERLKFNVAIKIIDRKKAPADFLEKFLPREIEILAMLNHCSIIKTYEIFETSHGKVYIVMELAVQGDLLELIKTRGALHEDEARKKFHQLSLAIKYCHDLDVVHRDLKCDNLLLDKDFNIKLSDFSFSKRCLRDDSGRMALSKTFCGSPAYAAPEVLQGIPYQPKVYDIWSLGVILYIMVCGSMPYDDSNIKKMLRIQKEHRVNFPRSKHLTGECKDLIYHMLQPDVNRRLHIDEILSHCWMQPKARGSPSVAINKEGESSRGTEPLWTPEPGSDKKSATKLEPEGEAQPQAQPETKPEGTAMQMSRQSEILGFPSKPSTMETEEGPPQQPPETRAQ

[12] = biological target: Calcium/calmodulin-dependent protein kinase type II subunit alpha (Homo sapiens) (UniProt Q9UQM7); test: Inhibition of CamK2alpha (unknown origin) at 1 uM by FRET assay relative to control
[13] = biological target: Eukaryotic elongation factor 2 kinase (Homo sapiens) (UniProt O00418); test: Inhibition of recombinant full length GST-tagged human eEF2K expressed in Escherichia coli at 1 uM by FRET assay relative to control
[14] = biological target: Mitogen-activated protein kinase 14 (Homo sapiens) (UniProt Q16539); test: Inhibition of recombinant full length GST-tagged human p38alpha expressed in Escherichia coli at 1 uM by FRET assay relative to control
Sequence of Mitogen-activated protein kinase 14 (Homo sapiens) (Q16539 whole entry): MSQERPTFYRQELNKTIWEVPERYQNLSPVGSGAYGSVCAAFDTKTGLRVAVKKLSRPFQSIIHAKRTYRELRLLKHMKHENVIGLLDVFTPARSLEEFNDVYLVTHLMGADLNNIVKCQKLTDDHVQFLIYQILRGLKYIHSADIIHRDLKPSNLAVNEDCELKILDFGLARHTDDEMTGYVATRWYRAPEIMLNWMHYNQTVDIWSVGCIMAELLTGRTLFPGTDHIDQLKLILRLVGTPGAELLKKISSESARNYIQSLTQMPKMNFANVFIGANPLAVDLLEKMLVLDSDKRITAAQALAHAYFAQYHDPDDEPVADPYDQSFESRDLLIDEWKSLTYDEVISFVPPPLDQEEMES

[15] = biological target: Muscarinic acetylcholine receptor M3 (Homo sapiens) (UniProt P20309); test: Binding affinity to recombinant human M3 acetylcholine receptor at 10 uM relative to control; outline: as §2
[16] = biological target: Serine/threonine-protein kinase PAK 6 (Homo sapiens) (UniProt Q9NQU5); test: Inhibition of recombinant full length His-tagged human PAK6 expressed in baculovirus expression system at 1 uM by FRET assay relative to control
[17] = biological target: CDK8/Cyclin C (Homo sapiens) (UniProt P49336+P24863); test: Inhibition of recombinant full length His-tagged human CDK8/CyclinC expressed in baculovirus expression system at 1 uM by FRET assay relative to control
[18] = biological target: Receptor tyrosine-protein kinase erbB-2 (Homo sapiens) (UniProt P04626); test: Inhibition of recombinant His-tagged human ErbB2 cytoplasmic domain expressed in baculovirus expression system at 1 uM by FRET assay relative to control; outline: as §3
[19] = biological target: 5-hydroxytryptamine receptor 2A (Homo sapiens) (UniProt P28223); test: Binding affinity to 5HT2A receptor (unknown origin) receptor at 10 uM relative to control; outline: as §2
[20] = biological target: Tyrosine-protein kinase FRK (Homo sapiens) (UniProt P42685); test: Inhibition of recombinant full length GST-tagged human FRK cytoplasmoic domain expressed in baculovirus expression system at 1 uM by FRET assay relative to control; outline: as §1
Sequence of Tyrosine-protein kinase FRK (Homo sapiens) (P42685 whole entry, the tested form may be a part): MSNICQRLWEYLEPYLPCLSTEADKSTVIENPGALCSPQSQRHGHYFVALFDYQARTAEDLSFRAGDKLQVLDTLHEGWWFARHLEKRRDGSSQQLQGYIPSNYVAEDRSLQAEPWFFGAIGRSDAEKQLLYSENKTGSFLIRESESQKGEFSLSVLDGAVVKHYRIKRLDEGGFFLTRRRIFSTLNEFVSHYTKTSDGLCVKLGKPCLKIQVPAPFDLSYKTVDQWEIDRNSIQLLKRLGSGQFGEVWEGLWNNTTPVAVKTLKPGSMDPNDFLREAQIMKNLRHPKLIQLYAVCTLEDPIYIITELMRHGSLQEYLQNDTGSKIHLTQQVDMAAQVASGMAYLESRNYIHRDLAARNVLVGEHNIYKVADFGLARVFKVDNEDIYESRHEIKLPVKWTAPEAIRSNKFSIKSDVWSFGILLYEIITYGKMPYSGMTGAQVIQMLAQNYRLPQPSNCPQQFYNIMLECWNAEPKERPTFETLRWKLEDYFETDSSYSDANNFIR

[21] = biological target: SRSF protein kinase 3 (Homo sapiens) (UniProt Q9UPE1); test: Inhibition of recombinant full length N-terminal GST-tagged human MSSK1 expressed in baculovirus at 1 uM by FRET assay relative to control
Sequence of SRSF protein kinase 3 (Homo sapiens) (Q9UPE1 whole entry): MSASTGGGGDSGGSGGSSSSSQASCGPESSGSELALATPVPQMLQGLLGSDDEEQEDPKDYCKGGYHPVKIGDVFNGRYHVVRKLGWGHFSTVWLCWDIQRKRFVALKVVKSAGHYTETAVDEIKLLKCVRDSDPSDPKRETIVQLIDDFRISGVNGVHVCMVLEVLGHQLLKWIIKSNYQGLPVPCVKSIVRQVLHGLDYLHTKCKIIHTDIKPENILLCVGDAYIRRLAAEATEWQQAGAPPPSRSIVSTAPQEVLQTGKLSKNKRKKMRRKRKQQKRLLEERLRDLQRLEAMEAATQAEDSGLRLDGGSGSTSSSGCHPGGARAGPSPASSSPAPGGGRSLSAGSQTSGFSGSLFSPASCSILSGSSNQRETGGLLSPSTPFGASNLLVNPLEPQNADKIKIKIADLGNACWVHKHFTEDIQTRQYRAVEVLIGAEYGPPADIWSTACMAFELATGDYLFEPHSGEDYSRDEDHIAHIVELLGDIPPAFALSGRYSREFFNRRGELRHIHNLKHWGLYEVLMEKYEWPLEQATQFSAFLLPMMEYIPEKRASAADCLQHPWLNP

[22] = biological target: Beta-1 adrenergic receptor (Homo sapiens) (UniProt P08588); test: Binding affinity to recombinant human beta1 adrenergic receptor at 10 uM relative to control; outline: as §2
[23] = biological target: Nicotinic acetylcholine receptor alpha-1/beta-1/delta/epsilon (Homo sapiens) (UniProt P02708+P11230+Q07001+Q04844); test: Binding affinity to (alpha1)2beta1deltaepsilon nAChR (unknown origin) receptor at 10 uM relative to control; type: protein-complex assay; outline: as §2
[24] = biological target: Protein-tyrosine kinase 6 (Homo sapiens) (UniProt Q13882); test: Inhibition of recombinant full length His-tagged human Brk cytoplasmic domain expressed in baculovirus expression system at 1 uM by FRET assay relative to control
[25] = biological target: Calcium/calmodulin-dependent protein kinase type II subunit beta (Homo sapiens) (UniProt Q13554); test: Inhibition of recombinant full length His-tagged human CaMK2beta expressed in baculovirus expression system at 1 uM by FRET assay relative to control
[26] = biological target: 5-hydroxytryptamine receptor 1A (Homo sapiens) (UniProt P08908); test: Binding affinity to 5HT1A receptor (unknown origin) receptor at 10 uM relative to control; outline: as §2
Homo sapiens = species: Homo sapiens; test: Binding affinity to GABA-gated chloride channel (unknown origin) receptor at 10 uM relative to control; outline: as §2
[27] = biological target: Fibroblast growth factor receptor 3 (Homo sapiens) (UniProt P22607); test: Inhibition of recombinant His-tagged FGFR3 human cytoplasmic domain expressed in baculovirus expression system at 1 uM by FRET assay relative to control; outline: as §3

SMILES	inhibition [1]	inhibition [2]	inhibition [3]	Activity [4]	inhibition [5]	inhibition (Ephrin type-A receptor 7)	inhibition [6]	IC50 [7]	inhibition [8]	inhibition [9]	Activity [10]	inhibition [11]	inhibition [12]	inhibition [13]	inhibition [14]	Activity [15]	inhibition [16]	inhibition [17]	inhibition [18]	Activity [19]	also measured
Nc1ncc(-c2cc([C@H]3[C@@H]4CN(C5COC5)C[C@@H]43)n(CC3CC3)n2)cc1C(F)(F)F	22.4%	3.5%	-8.7%	> 50%	10%	51.4%	-0.4%	> 10 µM	3.8%	-0.7%	> 50%	11.5%	0.6%	-5.1%	5.8%	> 50%	5.1%	2.4%	-5.4%	> 50%	inhibition [20]: 19.7%; inhibition [21]: -2.4%; Activity [22]: > 50%; Activity [23]: > 50%; inhibition [24]: 5.8%; inhibition [25]: 1.6%; Activity [26]: > 50%; Activity (Homo sapiens): > 50%; inhibition [27]: -9.3%
CC(C)n1nc(-c2cnc(N)c(OC(F)(F)F)c2)cc1[C@H]1[C@@H]2CN(C3COC3)C[C@@H]21	30.3%	3.6%	3.5%	> 50%	4.6%	39%	5%	> 10 µM	8.6%	0.9%	> 50%	9.4%	2.4%	4.4%	1.1%	> 50%	4.8%	9.9%	-0.8%	> 50%	inhibition [20]: 14.4%; inhibition [21]: 6.5%; Activity [22]: > 50%; Activity [23]: > 50%; inhibition [24]: 7.8%; inhibition [25]: 10.6%; Activity [26]: > 50%; Activity (Homo sapiens): > 50%; inhibition [27]: -1.8%
